# In the library only some 2.3% were active in any assay of this set; here they are far more common.
# RAM inhibit: blocks the yeast RAM network | S. cerevisiae dse1pr::URA3 reporter, 5-FOA growth OD615, 2 d; analog-sensitive cbk1-as2 kinase mutant strain | inhibition, % at 50 µM | 1.8% of 190,000 active | AID 868;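 active = inhibition above a set limit, 3 SD over mean compound inhibition, cut at about 8.4% in these data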;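 also: 0% = DMSO-only wells with no growth and 100% = 10 µM 1-NA-PP1 full growth; inhibition rescues growth on 5-FOA so higher OD means more RAM inhibition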
# ABCB1 inh: blocks JC-1 efflux by human ABCB1 transporter | inhibition, % at 6.6 µM | 0.067% of 190,000 active | P08183 | CCRF-Adr cells, flow cytometry; in the data active = inhibition above about 40%;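 also: 0% = vehicle and 100% = reference inhibitor; higher value means more JC-1 retained so stronger ABCB1 efflux block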
# Target sequence (P08183 whole entry, looked up): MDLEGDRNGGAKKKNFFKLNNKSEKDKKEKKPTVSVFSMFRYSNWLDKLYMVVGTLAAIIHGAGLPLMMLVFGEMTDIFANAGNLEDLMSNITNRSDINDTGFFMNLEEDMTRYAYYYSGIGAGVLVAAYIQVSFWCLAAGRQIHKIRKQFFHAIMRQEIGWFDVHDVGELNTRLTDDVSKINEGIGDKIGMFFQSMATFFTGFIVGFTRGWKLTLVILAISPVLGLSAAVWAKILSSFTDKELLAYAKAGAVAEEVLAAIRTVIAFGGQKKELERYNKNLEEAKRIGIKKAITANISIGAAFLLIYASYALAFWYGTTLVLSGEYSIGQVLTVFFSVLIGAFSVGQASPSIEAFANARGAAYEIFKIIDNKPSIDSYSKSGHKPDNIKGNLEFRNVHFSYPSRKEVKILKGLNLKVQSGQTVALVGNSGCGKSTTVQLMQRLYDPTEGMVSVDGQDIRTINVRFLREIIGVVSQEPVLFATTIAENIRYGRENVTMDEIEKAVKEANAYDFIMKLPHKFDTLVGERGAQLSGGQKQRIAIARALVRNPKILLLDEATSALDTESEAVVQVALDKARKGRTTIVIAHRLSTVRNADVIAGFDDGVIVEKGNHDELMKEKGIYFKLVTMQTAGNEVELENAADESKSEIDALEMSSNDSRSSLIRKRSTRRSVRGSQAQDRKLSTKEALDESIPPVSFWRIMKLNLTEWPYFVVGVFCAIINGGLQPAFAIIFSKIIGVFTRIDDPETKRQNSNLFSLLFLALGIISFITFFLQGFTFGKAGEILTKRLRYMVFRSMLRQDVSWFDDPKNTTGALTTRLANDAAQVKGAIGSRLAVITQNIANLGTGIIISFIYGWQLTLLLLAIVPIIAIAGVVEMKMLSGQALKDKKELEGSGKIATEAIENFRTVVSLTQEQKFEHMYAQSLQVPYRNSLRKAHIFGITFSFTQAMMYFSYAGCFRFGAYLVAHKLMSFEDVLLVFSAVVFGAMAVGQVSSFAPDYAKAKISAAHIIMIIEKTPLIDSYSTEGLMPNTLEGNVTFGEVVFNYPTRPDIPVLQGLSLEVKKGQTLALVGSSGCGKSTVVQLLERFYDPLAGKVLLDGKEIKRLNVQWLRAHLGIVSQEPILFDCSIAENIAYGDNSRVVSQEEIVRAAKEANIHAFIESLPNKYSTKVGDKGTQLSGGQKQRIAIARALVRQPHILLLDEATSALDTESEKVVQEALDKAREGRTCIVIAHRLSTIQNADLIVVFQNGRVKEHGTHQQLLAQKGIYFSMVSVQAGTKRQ
# ABCG2 block: blocks JC-1 efflux by human ABCG2 transporter; 0.1% of 190,000 active; AID 1325; inhibition, % at 6.6 µM; IgMXP3 cells, flow cytometry; Q9UNQ0;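 active = inhibition above 80%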;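 also: 0% = DMSO and 100% = nicardipine control wells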
#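 Read-out basis: Efflux inhibition in percent versus controls | Test system: ABCG2 IgMXP3 and barcoded ABCB1 CCRF-Adr cell mix | Quantity: 3 million cells/mL in well | Schedule: 10 min at 25 °C | Control set: Nicardipine as high control, DMSO as low control | Reagent: JC-1 as fluorescent efflux pump substrate | Signal: Flow cytometry of retained JC-1 fluorescence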
# Arbovirus anti: antivirals against arbovirus infection | arbovirus infection cell-based antiviral screen | inhibition, % at 10 µM | 0.37% of 200,000 active; in the data active = inhibition above about 30%
# * marks the source's active call; other numbers are inactive results; / = not tested or not shown; + = active, no number.
SMILES,RAM inhibit,ABCB1 inh,ABCG2 block,Arbovirus anti
CC[n+]1c(/C=C/Nc2ccccc2)sc2ccccc21,0,-2,-7,7
C/C(CCc1oc2ccc(Cl)cc2c1-c1ccc(C)o1)=N\O,9.4*,0,0,-4
Cc1ccc(S(=O)(=O)N2CCCCC2)cc1NC(=O)COC(=O)Cc1cccc(C(F)(F)F)c1,9.2*,0,4,-1
Cc1noc(C(=O)NCc2ccco2)c1Cl,1,0,2,9
CCOc1ccccc1-c1nc(-c2cccc(Br)c2)no1,8.7*,1,3,-11
Nc1nc2n(n1)C(c1cccs1)CC(c1ccc(F)cc1)N2 (stereo not drawn),0,1,1,3
O=C1CC(c2cccc([N+](=O)[O-])c2)c2ccc3ccccc3c2N1 (stereo not drawn),2,2,4,36*
C=CCN1C(=O)C(Cc2ccccc2)SC1=Nc1ccc(C(=O)O)cc1 (stereo not drawn),2,0,8,4
CCSC1=N/C(=C\c2cccnc2)C(=O)N1c1ccccc1,0,2,11,-7
Cc1ccn2cc(CCNC(=O)Cc3cccs3)nc2c1,0,0,2,4
CC(=O)Oc1ccc(C2(C)CC(C)(C)NC(=S)N2C)c(OC(C)=O)c1 (stereo not drawn),1,0,-1,-4
CCN(CC)C(=O)CCc1nnc(Cc2cccc(C(F)(F)F)c2)o1,0,0,15,-5
CCC(C(=O)OCC(=O)c1ccc2c(c1)NC(=O)CO2)c1ccccc1 (stereo not drawn),0,1,28,4
Cc1ccccc1Cc1c(C)nc2nc(SCC(=O)NCc3ccco3)nn2c1C,2,1,1,-18
O=C(CSc1nnnn1-c1cccc2ccccc12)NC(C(=O)O)(c1ccccc1)c1ccccc1,8.8*,-1,-1,4
O=C(CSCc1c(Cl)cccc1Cl)Nc1ccc2c(c1)OCO2,9.7*,0,3,-7
CCCSc1ccc(-c2nn(-c3ccccc3)cc2/C=C(/C#N)C(=O)N2CCOCC2)cc1,8.8*,3,5,8
Cn1c(N2CCCCC2)nc2c1c(=O)[nH]c(=O)n2C,-1,2,7,-1
CC(=O)Nc1ccc(SCC(=O)N(CCC#N)c2cc(C)cc(C)c2)cc1,1,0,1,49*
CSC1=NSC2=NC(=O)/C(=C\c3coc4ccccc4c3=O)C(=N)N12,1,11,63,5
CC(C)CCSc1nc(N2CCOCC2)c2c(c1C#N)CC(C)(C)OC2,10*,11,8,-13
C(=N\Nc1nc(-c2ccccc2)cs1)/c1cccs1,1,-1,-1,35*
O=c1[nH]c2ccc(S(=O)(=O)N3CCN(c4ccccc4F)CC3)cc2s1,5,0,1,38*
CCCC(=O)N1CCN(c2ccc([N+](=O)[O-])cc2Cl)CC1,0,1,13,9
COc1cc2c(cc1NC(=O)CSc1ccccc1)oc1ccccc12,11*,-1,-2,-8
SMILES,RAM inhibit,ABCB1 inh,ABCG2 block,Arbovirus anti
COc1cccc(NC(=S)N2CCCC2)c1,0,-1,-4,2
O=C(COC(=O)CC1c2ccccc2CCN1S(=O)(=O)c1ccc(F)cc1)Nc1ccccc1 (stereo not drawn),8.6*,1,-1,8
COc1ccccc1N=Nc1nc(-c2ccccc2)c(-c2ccccc2)[nH]1,5,0,6,-1
COc1ccc(CCNC(=O)c2cnn3c(C(F)F)cc(C)nc23)cc1OC,-1,0,0,0
CCc1ccc(C(=O)COC(=O)c2cc([N+](=O)[O-])ccc2NCCO)cc1,10*,0,6,-6
COc1cc(S(=O)(=O)N(Cc2ccc(C)cc2)Cc2ccco2)ccc1-n1cnnn1,9.0*,1,4,-10
Cn1c(=O)[nH]c(=O)c2c1nc(SCCN1CCOCC1)n2CCCc1ccccc1,0,0,2,3
CCN(CC)S(=O)(=O)c1cc([N+](=O)[O-])ccc1N=Nc1c(O)[nH]c2ccccc12,2,0,-1,-6
S=c1[nH]nc(-c2ccc(Br)cc2)n1Cc1ccccc1,3,0,1,6
Cc1cccc2c1N(CCCOc1ccc(C(C)(C)C)cc1)C(=O)C2=O,11*,0,1,-41
CCCCCCOc1ccc(-c2ccc(C#N)cn2)cc1,10*,0,0,15
COc1ccccc1NC(=O)Nc1ccc(Cl)c(S(=O)(=O)Nc2ccccc2OC)c1,8.4*,-1,-6,-8
CN(C)CCNC(=O)/C(=C/c1ccc(-c2ccc(Cl)cc2Cl)o1)NC(=O)c1ccccc1,-1,1,2,-35

# Source: PubChem (several laboratories)
